From ChEMBL document CHEMBL1157468, “Design, synthesis, and testing of non-nephrotoxic desazadesferrithiocin polyether analogues” (J Med Chem, 2008)

Tests used:
Rattus norvegicus [1] = assay: Iron-clearing efficiency in non-iron-overloaded Sprague-Dawley rat at 150 umol/kg, po after 24 hrs relative to control; format: functional
How it was run: (§1)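 Male Sprague–Dawley rats (400–450 g), not iron-loaded and bile duct-cannulated, got one dose of 50, 150 or 300 µmol/kg po, or 300 µmol/kg sc. Vehicle was water or the monosodium salt. Bile was collected every 3 h for 24 h and urine at 24 h. Iron was measured by atomic absorption. Efficiency was treated minus control iron excretion, divided by theoretical output (2:1 ligand:iron), as a percent; mean ± SEM.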

Rattus norvegicus [2] = assay: Iron-clearing efficiency in non-iron-overloaded Sprague-Dawley rat at 50 umol/kg, po after 24 hrs relative to control; format: functional; how it was run: as §1
Rattus norvegicus [3] = assay: Iron-clearing efficiency in non-iron-overloaded Sprague-Dawley rat bile assessed as iron excretion at 300 umol/kg, po; format: functional; how it was run: as §1
Rattus norvegicus [4] = assay: Iron-clearing efficiency in non-iron-overloaded Sprague-Dawley rat bile assessed as iron excretion at 150 umol/kg, po; format: functional; how it was run: as §1
Rattus norvegicus [5] = assay: Iron-clearing efficiency in non-iron-overloaded Sprague-Dawley rat bile assessed as iron excretion at 50 umol/kg, po; format: functional; how it was run: as §1
Rattus norvegicus [6] = assay: Iron-clearing efficiency in non-iron-overloaded Sprague-Dawley rat at 300 umol/kg, sc after 24 hrs relative to control; format: functional; how it was run: as §1
Sapajus apella [7] = assay: Iron-clearing efficiency in iron-overloaded Cebus apella at 150 umol/kg, po after 2 days relative to control; format: functional
How it was run: (§2)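 Monkeys (Cebus apella, 3.5–4 kg) were iron-loaded to about 500 mg Fe/kg with iv iron dextran and rested at least 60 days. They then got one 150 µmol/kg dose, po or sc. Feces and urine were collected every 24 h from 4 days before to 5 days after dosing, and iron was measured by flame atomic absorption. Efficiency was the 2-day post-drug iron minus the 4-day pre-drug baseline, divided by theoretical output (2:1 ligand:iron); mean ± SEM.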

Sapajus apella [8] = assay: Iron-clearing efficiency in iron-overloaded Cebus apella at 150 umol/kg, sc after 2 days relative to control; format: functional; how it was run: as §2
Rattus norvegicus [9] = assay: Toxicity in iron-overloaded Sprague-Dawley rat assessed as survival at 75 umol/kg/day, po after 28 days by non-renal perfusion protocol; format: organism-based; details: in vivo, 672 h
How it was run: (§3)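 Male Sprague–Dawley rats were iron-loaded with ip iron dextran, 105 mg/kg/dose × 4 over two weeks, then given two weeks to equilibrate (about 350 mg Fe/kg). They received oral gavage once daily for 28 days in the afternoon, unfasted, six per group, with age-matched controls. Euthanasia was 24 h after the last dose. Survival was recorded, and kidney and bone marrow were sent for histopathology.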

Rattus norvegicus [10] = assay: Toxicity in iron-overloaded Sprague-Dawley rat assessed as survival at 150 umol/kg/day, po after 28 days by non-renal perfusion protocol; format: organism-based; details: in vivo, 672 h; how it was run: as §3
Rattus norvegicus [11] = assay: Toxicity in iron-overloaded Sprague-Dawley rat assessed as survival at 300 umol/kg/day, po after 28 days by non-renal perfusion protocol; format: organism-based; details: in vivo, 672 h; how it was run: as §3
Rattus norvegicus [12] = assay: Toxicity in non-iron-overloaded Sprague-Dawley rat assessed as survival at 75 umol/kg/day, po after 28 days by non-renal perfusion protocol; format: organism-based; details: in vivo, 672 h
How it was run: (§4)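 Male Sprague–Dawley rats with normal iron stores, unfasted, received oral gavage once daily in the afternoon for 28 days, six per group, with age-matched untreated controls. Euthanasia was 24 h after the last dose. Survival was recorded over the dosing period, and kidney and bone marrow were examined histopathologically.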

Rattus norvegicus [13] = assay: Toxicity in non-iron-overloaded Sprague-Dawley rat assessed as survival at 150 umol/kg/day, po after 28 days by non-renal perfusion protocol; format: organism-based; details: in vivo, 672 h; how it was run: as §4
Rattus norvegicus [14] = assay: Toxicity in non-iron-overloaded Sprague-Dawley rat assessed as survival at 300 umol/kg/day, po after 28 days by non-renal perfusion protocol; format: organism-based; details: in vivo, 672 h; how it was run: as §4
Rattus norvegicus [15] = assay: Nephrotoxicity in Sprague-Dawley rat assessed as heavy vacuolized renal tubules at […] for 7 days by renal perfusion studies; format: toxicity, organism-based; details: in vivo, 168 h, in the assay text read “237 umol/kg” for “273 umol/kg”
How it was run: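 Male Sprague–Dawley rats (200–250 g), fasted overnight, got 237 µmol/kg/dose po twice daily (474 µmol/kg/day) for 7 days and were fed about 3 h post-drug. Untreated age-matched rats were controls. One day post-drug, under pentobarbital, kidneys were perfusion-fixed with glutaraldehyde in Tyrode's buffer and embedded in TAAB. 500 nm sections were stained with toluidine blue and examined by light microscopy at 400×.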

Liver [16] = assay: Biodistribution in Sprague-Dawley rat liver assessed per gram tissue wet weight at 300 umol/kg, sc after 1 hr; format: ADME, organism-based; details: in vivo
Liver [17] = assay: Biodistribution in Sprague-Dawley rat liver assessed per gram tissue wet weight at 300 umol/kg, po after 1 hr; format: ADME, organism-based; details: in vivo
How it was run: (§5)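 Male Sprague–Dawley rats (250–350 g) got one 300 µmol/kg dose, po or sc. Vehicle was water or the monosodium salt (free acid plus 1 equiv NaOH). Three rats per time point were euthanized by CO2 at 1, 2 or 4 h. Plasma came from citrated cardiac blood; liver, kidney, heart and pancreas were removed. Drug levels were measured by HPLC with UV detection at 310 nm against linear calibration curves (detection limit 0.25 µM).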

Liver [18] = assay: Biodistribution in Sprague-Dawley rat liver assessed per gram tissue wet weight at 300 umol/kg, sc after 2 hrs; format: ADME, organism-based; details: in vivo
Liver [19] = assay: Biodistribution in Sprague-Dawley rat liver assessed per gram tissue wet weight at 300 umol/kg, po after 2 hrs; format: ADME, organism-based; details: in vivo; how it was run: as §5
Liver [20] = assay: Biodistribution in Sprague-Dawley rat liver assessed per gram tissue wet weight at 300 umol/kg, sc after 4 hrs; format: ADME, organism-based; details: in vivo
Liver [21] = assay: Biodistribution in Sprague-Dawley rat liver assessed per gram tissue wet weight at 300 umol/kg, po after 4 hrs; format: ADME, organism-based; details: in vivo; how it was run: as §5
Kidney [22] = assay: Biodistribution in Sprague-Dawley rat kidney assessed per gram tissue wet weight at 300 umol/kg, sc after 1 hr; format: ADME, organism-based; details: in vivo
Kidney [23] = assay: Biodistribution in Sprague-Dawley rat kidney assessed per gram tissue wet weight at 300 umol/kg, po after 1 hr; format: ADME, organism-based; details: in vivo; how it was run: as §5
Kidney [24] = assay: Biodistribution in Sprague-Dawley rat kidney assessed per gram tissue wet weight at 300 umol/kg, sc after 2 hrs; format: ADME, organism-based; details: in vivo
Kidney [25] = assay: Biodistribution in Sprague-Dawley rat kidney assessed per gram tissue wet weight at 300 umol/kg, po after 2 hrs; format: ADME, organism-based; details: in vivo; how it was run: as §5
Kidney [26] = assay: Biodistribution in Sprague-Dawley rat kidney assessed per gram tissue wet weight at 300 umol/kg, sc after 4 hrs; format: ADME, organism-based; details: in vivo
Kidney [27] = assay: Biodistribution in Sprague-Dawley rat kidney assessed per gram tissue wet weight at 300 umol/kg, po after 4 hrs; format: ADME, organism-based; details: in vivo; how it was run: as §5
Heart [28] = assay: Biodistribution in Sprague-Dawley rat heart assessed per gram tissue wet weight at 300 umol/kg, sc after 1 hr; format: ADME, organism-based; details: in vivo
Heart [29] = assay: Biodistribution in Sprague-Dawley rat heart assessed per gram tissue wet weight at 300 umol/kg, po after 1 hr; format: ADME, organism-based; details: in vivo; how it was run: as §5
Heart [30] = assay: Biodistribution in Sprague-Dawley rat heart assessed per gram tissue wet weight at 300 umol/kg, sc after 2 hrs; format: ADME, organism-based; details: in vivo
Heart [31] = assay: Biodistribution in Sprague-Dawley rat heart assessed per gram tissue wet weight at 300 umol/kg, po after 2 hrs; format: ADME, organism-based; details: in vivo; how it was run: as §5
Heart [32] = assay: Biodistribution in Sprague-Dawley rat heart assessed per gram tissue wet weight at 300 umol/kg, sc after 4 hrs; format: ADME, organism-based; details: in vivo
Pancreas [33] = assay: Biodistribution in Sprague-Dawley rat pancreas assessed per gram tissue wet weight at 300 umol/kg, sc after 1 hr; format: ADME, organism-based; details: in vivo
Pancreas [34] = assay: Biodistribution in Sprague-Dawley rat pancreas assessed per gram tissue wet weight at 300 umol/kg, po after 1 hr; format: ADME, organism-based; details: in vivo; how it was run: as §5
Pancreas [35] = assay: Biodistribution in Sprague-Dawley rat pancreas assessed per gram tissue wet weight at 300 umol/kg, sc after 2 hrs; format: ADME, organism-based; details: in vivo
Pancreas [36] = assay: Biodistribution in Sprague-Dawley rat pancreas assessed per gram tissue wet weight at 300 umol/kg, po after 2 hrs; format: ADME, organism-based; details: in vivo; how it was run: as §5
Pancreas [37] = assay: Biodistribution in Sprague-Dawley rat pancreas assessed per gram tissue wet weight at 300 umol/kg, sc after 4 hrs; format: ADME, organism-based; details: in vivo
Pancreas [38] = assay: Biodistribution in Sprague-Dawley rat pancreas assessed per gram tissue wet weight at 300 umol/kg, po after 4 hrs; format: ADME, organism-based; details: in vivo; how it was run: as §5
Plasma [39] = assay: Biodistribution in Sprague-Dawley rat plasma at 300 umol/kg, sc after 1 hr; format: ADME, organism-based; details: in vivo
Plasma [40] = assay: Biodistribution in Sprague-Dawley rat plasma at 300 umol/kg, po after 1 hr; format: ADME, organism-based; details: in vivo; how it was run: as §5
Plasma [41] = assay: Biodistribution in Sprague-Dawley rat plasma at 300 umol/kg, sc after 2 hrs; format: ADME, organism-based; details: in vivo
Plasma [42] = assay: Biodistribution in Sprague-Dawley rat plasma at 300 umol/kg, po after 2 hrs; format: ADME, organism-based; details: in vivo; how it was run: as §5
Plasma [43] = assay: Biodistribution in Sprague-Dawley rat plasma at 300 umol/kg, sc after 4 hrs; format: ADME, organism-based; details: in vivo
Plasma [44] = assay: Biodistribution in Sprague-Dawley rat plasma at 300 umol/kg, po after 4 hrs; format: ADME, organism-based; details: in vivo; how it was run: as §5

`COCCOCCOCCOc1cccc(C2=N[C@@](C)(C(=O)O)CS2)c1O` [DEFERITAZOLE] was tested, and the Activity (Rattus norvegicus [1]) was 18.7%, the Activity (Rattus norvegicus [2]) was 20.7% and the Activity (Rattus norvegicus [3]) was over 95%. For the same compound, the Activity (Rattus norvegicus [4]) was over 95%, the Activity (Rattus norvegicus [5]) was over 95% and the Activity (Rattus norvegicus [6]) was 13.4%. For the same compound, the Activity (Sapajus apella [7]) was 23%, the Activity (Sapajus apella [8]) was 21.5% and the Activity (Rattus norvegicus [9]) was “Non-toxic”. For the same compound, the Activity (Rattus norvegicus [10]) was “Non-toxic”, the Activity (Rattus norvegicus [11]) was “Non-toxic” and the Activity (Rattus norvegicus [12]) was “Non-toxic”. For the same compound, the Activity (Rattus norvegicus [13]) was “Non-toxic”, the Activity (Rattus norvegicus [14]) was “Non-toxic” and the Activity (Rattus norvegicus [15]) was “Non-toxic”. The Drug uptake (Liver [16]) was 318 nmol/g, the Drug uptake (Liver [17]) was 234 nmol/g and the Drug uptake (Liver [18]) was 193 nmol/g. The Drug uptake (Liver [19]) was 151 nmol/g, the Drug uptake (Liver [20]) was 168 nmol/g and the Drug uptake (Liver [21]) was 87 nmol/g. The Drug uptake (Kidney [22]) was 259 nmol/g, the Drug uptake (Kidney [23]) was 150 nmol/g and the Drug uptake (Kidney [24]) was 145 nmol/g. It also gave a Drug uptake (Kidney [25]) of 48 nmol/g, a Drug uptake (Kidney [26]) of 90 nmol/g and a Drug uptake (Kidney [27]) of 15 nmol/g. For the same compound, the Drug uptake (Heart [28]) was 16 nmol/g, the Drug uptake (Heart [29]) was 9 nmol/g and the Drug uptake (Heart [30]) was 8 nmol/g. It also gave a Drug uptake (Heart [31]) of 4 nmol/g, a Drug uptake (Heart [32]) of 6 nmol/g and a Drug uptake (Pancreas [33]) of 22 nmol/g. For the same compound, the Drug uptake (Pancreas [34]) was 9 nmol/g, the Drug uptake (Pancreas [35]) was 30 nmol/g and the Drug uptake (Pancreas [36]) was 24 nmol/g. For the same compound, the Drug uptake (Pancreas [37]) was 12 nmol/g, the Drug uptake (Pancreas [38]) was 6 nmol/g and the Drug uptake (Plasma [39]) was 46 nmol/g. It also gave a Drug uptake (Plasma [40]) of 26 nmol/g, a Drug uptake (Plasma [41]) of 24 nmol/g and a Drug uptake (Plasma [42]) of 9 nmol/g. It also gave a Drug uptake (Plasma [43]) of 13 nmol/g and a Drug uptake (Plasma [44]) of 2 nmol/g.
